Data: ChEMBL document CHEMBL3875167, “Design and synthesis of chiral 2H-chromene-N-imidazolo-amino acid conjugates as aldose reductase inhibitors” (Eur J Med Chem, 2016)
Activity calls are given as the source filed them. No cut-off for these calls is given here.

What was measured:
[1] = target: Aldo-keto reductase family 1 member B1 (Rattus norvegicus, UniProt P07943); assay: Inhibition of rat lenses ALR2 using DL-glyceraldehyde as substrate preincubated for 10 mins followed by substrate addition measured for 4 mins
How it was run: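 ALR2 assay run at 30 °C in 1 mL containing 0.10 mM NADPH, 0.1 M sodium phosphate pH 6.2 and enzyme extract. The mixture was preincubated 10 min, then 10 mM DL-glyceraldehyde was added and NADPH oxidation followed for 4 min. Compounds were in DMSO diluted with water. Substrate-free blank rates were subtracted.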

[2] = target: Aldo-keto reductase family 1 member A1 (Rattus norvegicus, UniProt P51635); assay: Inhibition of rat kidney ALR1 using sodium D-glucuronate as substrate preincubated for 10 mins followed by substrate addition measured for 4 mins
Chain of Aldo-keto reductase family 1 member A1 (P51635 whole entry, looked up): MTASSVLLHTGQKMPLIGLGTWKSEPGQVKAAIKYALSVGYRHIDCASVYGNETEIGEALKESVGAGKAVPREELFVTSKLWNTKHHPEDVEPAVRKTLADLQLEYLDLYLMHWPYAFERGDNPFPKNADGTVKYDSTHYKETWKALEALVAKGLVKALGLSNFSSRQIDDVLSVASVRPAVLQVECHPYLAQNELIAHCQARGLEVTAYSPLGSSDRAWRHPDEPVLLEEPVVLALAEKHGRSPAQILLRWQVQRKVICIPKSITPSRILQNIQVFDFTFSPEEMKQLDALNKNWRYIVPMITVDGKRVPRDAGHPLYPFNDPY
How it was run: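 ALR1 assay run at 37 °C in 1 mL containing 0.12 mM NADPH, 0.1 M sodium phosphate pH 7.2 and enzyme extract. The mixture was preincubated 10 min, then 20 mM sodium D-glucuronate was added and the reaction monitored for 4 min. The nonenzymatic NADPH oxidation rate without substrate was subtracted. Triplicates at ≥3 concentrations in the 20–80% inhibition range were used to build dose-response curves for IC50.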

[3] = organism: Rattus norvegicus; assay: Selectivity index, ratio of IC50 for rat kidney ALR1 to IC50 for rat lenses ALR2
[4] = Antidiabetic activity in STZ-induced diabetic Sprague-Dawley rat model assessed as decrease in fructose level in lenses at 5 to 50 uM/kg, po administered for 8 weeks; format: functional, organism-based
How it was run: (§1)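 Diabetes was induced in rats by a single i.p. injection of streptozotocin, 35 mg/kg in 0.1 M citrate buffer pH 4.5. Animals with fasting blood glucose >150 mg/dl at 72 h were included. Treatment was given p.o. daily for 8 weeks as a suspension in 2% Tween 80 in saline. Diabetic controls received vehicle only. Lenses were dissected at sacrifice after 8 weeks.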

[5] = Antidiabetic activity in STZ-induced diabetic Sprague-Dawley rat model assessed as effect on body weight at 5 uM/kg, po administered for 8 weeks (reference value: 186 +/- 6.91 g); format: functional, organism-based; how it was run: as §1
[6] = Antidiabetic activity in STZ-induced diabetic Sprague-Dawley rat model assessed as blood glucose level at 5 uM/kg, po administered for 8 weeks measured every week during compound dosing (reference value: 261.53 +/- 53 mg/dl); format: functional, organism-based; how it was run: as §1
[7] = Antidiabetic activity in STZ-induced diabetic Sprague-Dawley rat model assessed as aldose reductase activity at 5 uM//kg, po administered for 8 weeks (reference value: 44.66 +/- 2.7 U); format: functional, organism-based; how it was run: as §1
[8] = Antidiabetic activity in STZ-induced diabetic Sprague-Dawley rat model assessed as decrease in sorbitol level in lenses at 5 to 50 uM/kg, po administered for 8 weeks; format: functional, organism-based; how it was run: as §1
[9] = Antidiabetic activity in STZ-induced diabetic Sprague-Dawley rat model assessed as delay in progression of cataract at 5 to 50 uM/kg, po administered for 8 weeks measured every week during compound dosing by slit-lamp microscopy; format: functional, organism-based; how it was run: as §1
[10] = Antidiabetic activity in STZ-induced diabetic Sprague-Dawley rat model assessed as aldose reductase activity at 50 uM//kg, po administered for 8 weeks (reference value: 44.66 +/- 2.7 U); format: functional, organism-based; how it was run: as §1
[11] = Antidiabetic activity in STZ-induced diabetic Sprague-Dawley rat model assessed as effect on body weight at 50 uM/kg, po administered for 8 weeks (reference value: 186 +/- 6.91 g); format: functional, organism-based; how it was run: as §1
[12] = Antidiabetic activity in STZ-induced diabetic Sprague-Dawley rat model assessed as blood glucose level at 50 uM/kg, po administered for 8 weeks measured every week during compound dosing (reference value: 261.53 +/- 53 mg/dl); format: functional, organism-based; how it was run: as §1
[13] = tested on: Rattus norvegicus; assay: Antidiabetic activity in po dosed STZ-induced diabetic Sprague-Dawley rat model assessed as decrease in aldose reductase activity administered for 8 weeks; format: functional, organism-based; how it was run: as §1

Row | SMILES | IC50 [1] [nM] | IC50 [2] [nM] | Ratio IC50 [3] | other results
1 | COc1ccc(-c2cnc(CNC(=O)C3=Cc4ccccc4OC3)[nH]2)cc1 | 275 | 2540 | 9.22 | –
2 | COc1cccc2c1OCC(C(=O)NCc1ncc(-c3ccccc3)[nH]1)=C2 | 731 | 1210 | 1.66 | –
3 | O=C(NCc1ncc(-c2ccc(F)cc2)[nH]1)C1=Cc2ccccc2OC1 | 420 | 1840 | 4.38 | –
4 | COc1cccc2c1OCC(C(=O)N[C@H](c1ncc(-c3ccccc3)[nH]1)C(C)C)=C2 | 1000 | 4870 | 4.87 | –
5 | COc1ccc(-c2cnc(CNC(=O)C3=Cc4cccc(OC)c4OC3)[nH]2)cc1 | 899 | 1310 | 1.45 | –
6 | O=C(C1=Cc2ccccc2OC1)N1CCC[C@H]1c1ncc(-c2ccc(Cl)cc2)[nH]1 | 337 | 3880 | 11.5 | –
7 | O=C(C1=Cc2ccccc2OC1)N1CCC[C@H]1c1ncc(-c2ccccc2)[nH]1 | 3670 | 5720 | 1.55 | –
8 | O=C(NCc1ncc(-c2ccccc2)[nH]1)C1=Cc2ccccc2OC1 | 2120 | 5190 | 2.48 | –
9 | COc1cccc2c1OCC(C(=O)N[C@H](c1ncc(-c3ccc(Br)cc3)[nH]1)C(C)C)=C2 | 771 | 3410 | 4.42 | –
10 | CC(C)[C@H](NC(=O)C1=Cc2ccccc2OC1)c1ncc(-c2ccccc2)[nH]1 | 4290 | 9410 | 2.19 | –
11 | O=C(NCc1ncc(-c2ccc(Br)cc2)[nH]1)C1=Cc2ccccc2OC1 | 732 | 3380 | 4.61 | –
12 | O=C(C1=Cc2ccccc2OC1)N1CCC[C@H]1c1ncc(-c2cccnc2)[nH]1 | 222 | 2430 | 10.9 | –
13 | O=C1NC(=O)[C@@]2(CCOc3ccc(F)cc32)N1 | – | – | – | Activity [10]: 39 U
14 | NC(=O)[C@@H]1C[C@]2(NC(=O)NC2=O)c2cc(F)ccc2O1 | – | – | – | Activity [10]: 36.3 U
15 | COc1cccc2c1OCC(C(=O)N1CCC[C@H]1c1ncc(-c3ccccc3)[nH]1)=C2 | 3070 | 1830 | 0.596 | –

Further compounds by falling IC50 [1], results first:

Row | IC50 [1] [nM] | IC50 [2] [nM] | Ratio IC50 [3] | SMILES | other results
16 | 220 | 2280 | 10.3 | CC(C)[C@H](NC(=O)C1=Cc2ccccc2OC1)c1ncc(-c2ccc(Br)cc2)[nH]1 | –
17 | 146 | 1420 | 9.71 | COc1cccc2c1OCC(C(=O)N1CCC[C@H]1c1ncc(-c3cccnc3)[nH]1)=C2 | –
18 | 114 | 2420 | 21.2 | O=C(NCc1ncc(-c2ccc(Cl)cc2)[nH]1)C1=Cc2ccccc2OC1 | –
19 | 91 | 1560 | 17.1 | COc1cccc2c1OCC(C(=O)NCc1ncc(-c3ccc(Br)cc3)[nH]1)=C2 | –
20 | 71 | 1620 | 22.8 | COc1cccc2c1OCC(C(=O)NCc1ncc(-c3ccc(F)cc3)[nH]1)=C2 | –
21 | 65 | 1440 | 22.2 | COc1cccc2c1OCC(C(=O)NCc1ncc(-c3ccc(Cl)cc3)[nH]1)=C2 | –
22 | 31 | 3420 | 110 | COc1cccc2c1OCC(C(=O)N1CCC[C@H]1c1ncc(-c3ccc(Cl)cc3)[nH]1)=C2 | Activity [4]: Active; Activity [5]: 309 g; Activity [6]: 139 mg/dL; Activity [7]: 41.3 U; Activity [8]: Active; Activity [9]: Active; Activity [10]: 39.5 U; Activity [11]: 320 g; Activity [12]: 130 mg/dL; Activity [13]: Dose-dependent effect
